NR2E3 ag-1: human photoreceptor-specific nuclear receptor agonism | Q9Y5X4 | AID 602229 | CHO-S Gal4-NCOR/VP16-NR2E3 two-hybrid, luciferase | inhibition of corepressor binding, % at 3.98 µM | 360,000 tested, 0.35% active;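 active = inhibition above the mean of all tested compounds plus 3 SD, cut at about 70% in these data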;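 also: 0% = DMSO with NR2E3 transfected cells and 100% = cells lacking NR2E3 construct; higher means lower luciferase signal from less NR2E3 corepressor binding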
Target sequence (Q9Y5X4 whole entry, looked up, the tested form may be a part): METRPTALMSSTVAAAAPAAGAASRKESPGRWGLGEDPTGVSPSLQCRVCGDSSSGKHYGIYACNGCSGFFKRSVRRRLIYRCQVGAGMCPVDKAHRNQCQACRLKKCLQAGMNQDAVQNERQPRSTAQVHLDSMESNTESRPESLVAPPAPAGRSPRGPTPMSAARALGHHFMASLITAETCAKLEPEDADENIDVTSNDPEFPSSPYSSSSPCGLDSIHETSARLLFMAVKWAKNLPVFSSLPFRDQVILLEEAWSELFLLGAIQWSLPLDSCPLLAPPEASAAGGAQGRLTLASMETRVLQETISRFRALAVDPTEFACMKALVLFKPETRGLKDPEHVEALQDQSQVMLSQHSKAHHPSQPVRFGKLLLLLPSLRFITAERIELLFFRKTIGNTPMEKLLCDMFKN
PG9 binder: small molecules binding HIV-1 gp120 antibody PG9; TR-FRET gp120-PG9 antibody binding; inhibition, % at 6.7 µM; 360,000 tested, 0.43% active; in the data active = inhibition above about 8.5%
NR2E3 ag-2: NR2E3 (human) agonism | Q9Y5X4 | GST-NR2E3/biotin-RetCOR TR-FRET, 1536-well | inhibition of corepressor binding, % at 4.78 µM | 320,000 tested, 0.12% active | AID 2300;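 active = percent inhibition above the cutoff of mean plus 3 SD of all tested compounds, set per screening campaign, cut at about 20% in these data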;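 also: 0% = DMSO wells and 100% = biotin wells as full block of FRET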
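System: GST-tagged NR2E3 plus biotinylated RetCOR corepressor; Buffer or medium: pH 7.5 Tris-based buffer; Probe or stimulus: RetCOR corepressor, biotinylated, 7 nM; Doses: compound at 4.8 µM, single dose; Schedule: 5 h incubation at 4 °C; Technique: time-resolved FRET; Evaluation: percent inhibition of TR-FRET ratio; Replication: one well per compound, singlicate testing.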
rCAG binder: binds r(CAG) RNA repeats. r(CAG) RNA repeat, TO-PRO-1 dye displacement fluorescence. inhibition, % at 3 µM. 370,000 tested, 1.3% active;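 active = inhibition above the plate cutoff, the mean of all test compounds on that plate plus 3 SD, cut at about 35% in these data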;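 also: 0% = DMSO alone and 100% = 100 µM mitoxantrone as full dye displacement; higher means more dye released from RNA so lower well fluorescence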
Rev-erbA mod: modulates human Rev-erb alpha binding to DNA. P20393. Rev-erbα–FITC-DNA binding, fluorescence polarization, 90 min. activity, % at 10 µM. 370,000 tested, 0.79% active. AID 1259318;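 active = activity above about 14%, limit read from the data; passing the limit was not always enough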;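 also: 0% = DMSO wells with 35 nM protein and 100% = DMSO wells with 750 nM protein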
Rev-erbA confirm: confirmation of modulators of human Rev-erb alpha DNA binding; shares compounds with Rev-erbA mod; Rev-erb alpha FITC-DNA binding, fluorescence polarization, 90 min; activation, % at 25 µM; 3,000 tested, 61% active;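 active = activation at or above a set limit, or at least 3 SD above the negative control mean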;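 also: 0% = 35 nM protein with DMSO and 100% = 750 nM protein high control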
RORg DNA counter: counter-screen for Rev-erb alpha modulators: RORgamma DNA binding | AID 1259320 | purified RORgamma protein-FITC-DNA binding, fluorescence polarization | shares compounds with Rev-erbA mod | 910 tested, 8% active | IC50, µM;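 active = Compounds whose fitted half-maximal concentration for disrupting protein-DNA binding is below 10 micromolar; the record names Rev-erb in its text, so the target is in doubt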
Starred values were filed as active, the others as inactive. Compounds with a hit are over-represented: about 2.6% of the library has one in this group of screens.

CCc1cc2c(nc1CC)CCCN2S(=O)(=O)c1c(C)noc1C was read as PG9 binder -1, rCAG binder 1 and Rev-erbA mod -3.
For CC(C)(C)c1ccc(C(=O)NCC(=O)OCC(=O)c2ccc3c(c2)-c2ccccc2C3)cc1 the results were NR2E3 ag-1 1, PG9 binder -2, NR2E3 ag-2 0, rCAG binder 12, Rev-erbA mod 26* and Rev-erbA confirm 8.
O=C(Nc1ccc(Oc2ccccc2)cc1)c1csc(COCCO)n1 was read as NR2E3 ag-1 -37, PG9 binder -2, rCAG binder 0, Rev-erbA mod 15* and Rev-erbA confirm 1.
For CCOc1ccc(N=Nc2c(=O)[nH]n3c(=O)cc(C)[nH]c23)cc1 the results were NR2E3 ag-1 -62, PG9 binder -15, NR2E3 ag-2 -14, rCAG binder 11, Rev-erbA mod 25*, Rev-erbA confirm 41* and RORg DNA counter >40.
NC(Cc1ccc(O)cc1)C(=O)NN=Cc1ccccc1Cl (stereo not given) was read as PG9 binder 1, rCAG binder 6 and Rev-erbA mod -6.
COc1ccc(C)cc1NC(=O)CSCc1cc(=O)n2c(C)csc2n1 was read as NR2E3 ag-1 2, PG9 binder 1, rCAG binder -4 and Rev-erbA mod 1.
O=c1[nH]cnc2cc(-c3ccc(Br)cc3)sc12 was read as NR2E3 ag-1 -72, PG9 binder 6, NR2E3 ag-2 6, rCAG binder 3, Rev-erbA mod 26* and Rev-erbA confirm 8.
CCOc1cccc(C2C(C(=O)c3ccc(C)o3)=C(O)C(=O)N2Cc2ccccc2)c1 (stereo not given) was read as NR2E3 ag-1 -34, PG9 binder 5, rCAG binder 8 and Rev-erbA mod -4.
N=c1ccn2c(n1)O[C@@H]1[C@@H](O)[C@H](CO)O[C@@H]12 was read as Rev-erbA mod -6.
For O=C(N[C@H](Cc1ccccc1)C(=O)NCc1ccco1)[C@H]1O[C@@H](n2ccc(=O)[nH]c2=O)[C@H](O)[C@@H]1O the results were PG9 binder 1, rCAG binder 0 and Rev-erbA mod 4.
`COc1ccc(C(=O)Nc2nc3ccccc3s2)cc1` gave NR2E3 ag-1 -144, PG9 binder -1, NR2E3 ag-2 4, rCAG binder 12 and Rev-erbA mod 1.
`C=CCOC(=O)C1=C[C@@H](c2coc3ccccc3c2=O)C[C@@H](OCCCCO)O1` gave NR2E3 ag-1 -13, PG9 binder -1, NR2E3 ag-2 2, rCAG binder -2 and Rev-erbA mod 1.
For CC(=O)c1cccc(S(=O)(=O)N2CCN(c3nc4cc(C)cc(C)c4cc3C#N)CC2)c1 the results were NR2E3 ag-1 -4, PG9 binder 0, NR2E3 ag-2 1, rCAG binder 3, Rev-erbA mod 174* and Rev-erbA confirm 137*.
For CCn1c(SCC(=O)Nc2cc(C)on2)nc2sc(C)c(C)c2c1=O the results were PG9 binder 7, rCAG binder 3, Rev-erbA mod 27*, Rev-erbA confirm 35* and RORg DNA counter >40.
Screening CSC1=NSC2=NC(=O)/C(=C\c3cccs3)C(=N)N12 returned NR2E3 ag-1 -77, PG9 binder -1, NR2E3 ag-2 -1, rCAG binder 13 and Rev-erbA mod -5.
C=CCn1c(SCC(=O)Nc2cc(C)on2)nc2sc3c(c2c1=O)CCCC3 was read as NR2E3 ag-1 -27, PG9 binder 4, NR2E3 ag-2 0, rCAG binder -2 and Rev-erbA mod 19.
For O=c1c(Cl)c(Nc2cccc(Cl)c2)cnn1-c1nc2ccccc2s1 the results were NR2E3 ag-1 -54, PG9 binder -2, NR2E3 ag-2 10, rCAG binder 10, Rev-erbA mod 19* and Rev-erbA confirm 10.
`COc1ccccc1-c1nnc(SCC(=O)Nc2ccc(N3CCOCC3)cc2)n1C` gave NR2E3 ag-1 -13, PG9 binder -2, NR2E3 ag-2 0, rCAG binder -5 and Rev-erbA mod 4.
COc1cc(OC)cc(-n2c3nc4ccccc4nc3c3c(=O)n(CC4CCCO4)cnc32)c1 (stereo not given) was read as PG9 binder 3, NR2E3 ag-2 -1, rCAG binder -1, Rev-erbA mod 300*, Rev-erbA confirm 142* and RORg DNA counter >40.
`Cc1nn(C)c(C)c1NC(=O)CSc1nc(-c2ccccc2Cl)nc2c1cnn2-c1ccccc1` gave NR2E3 ag-1 -21, PG9 binder 3, NR2E3 ag-2 -6, rCAG binder 1, Rev-erbA mod 102*, Rev-erbA confirm 92* and RORg DNA counter 6.8*.
Screening Cc1ccc(C(=O)NNCC(=O)Nc2ccc(Cl)cc2F)cc1 returned NR2E3 ag-1 3, PG9 binder 0, rCAG binder -1, Rev-erbA mod 18* and Rev-erbA confirm 1.
`O=c1c(Cl)c(N2CCN(S(=O)(=O)c3ccc(F)cc3)CC2)cnn1-c1cccc(Cl)c1` gave NR2E3 ag-1 -21, PG9 binder 0, NR2E3 ag-2 1, rCAG binder 0, Rev-erbA mod 28* and Rev-erbA confirm 28*.
For O=C(COc1ccccc1C(=O)O)Nc1cccc2ccccc12 the results were NR2E3 ag-1 -3, PG9 binder 1, rCAG binder 5 and Rev-erbA mod -2.
For Cc1ccc[n+](-c2nc([O-])sc2/C=N/Nc2ccc([N+](=O)[O-])cc2)c1 the results were NR2E3 ag-1 -12, PG9 binder -4, NR2E3 ag-2 -4, rCAG binder 0, Rev-erbA mod 26* and Rev-erbA confirm 14.
Screening Cc1cc(C)nc(NS(=O)(=O)c2ccc(N=Cc3c(C)[nH]n(-c4ccccc4)c3=O)cc2)n1 returned NR2E3 ag-1 -15, PG9 binder -1, NR2E3 ag-2 11, rCAG binder 14 and Rev-erbA mod 5.
For COC(=O)c1ccc(CSc2nc3ccc(Cl)cc3[nH]2)o1 the results were NR2E3 ag-1 19, PG9 binder -2, NR2E3 ag-2 -2, rCAG binder 3 and Rev-erbA mod -3.
Screening CCOc1ccc(C(C)=O)cc1COC(=O)c1cc([N+](=O)[O-])ccc1N1CCOCC1 returned NR2E3 ag-1 -5, PG9 binder 0, NR2E3 ag-2 2, rCAG binder 2, Rev-erbA mod 14* and Rev-erbA confirm -3.
OCC[C@H]1C[C@H](O)[C@@H](O)[C@]2(CCCc3ccccc3O2)O1 was read as NR2E3 ag-1 10, PG9 binder -1, NR2E3 ag-2 -1, rCAG binder 2 and Rev-erbA mod -1.

High-throughput results deposited in PubChem BioAssay by several laboratories.
